Data published in ChEMBL document CHEMBL4411328, “Synthesis and Structural/Functional Characterization of Selective M14 Metallocarboxypeptidase Inhibitors Based on Phosphinic Pseudopeptide Scaffold: Implications on the Design of Specific Optical Probes” (J Med Chem, 2019).
The source made the active and inactive calls. No cut-off for these calls is given here.

Tests used:
Carboxypeptidase A1 [1] = biological target: T1, Carboxypeptidase A1 (Homo sapiens, UniProt P15085); assay: Inhibition of human CPA1 using AAFP as substrate measured at pre-steady state by spectrophotometry
T1 sequence (P15085 whole entry): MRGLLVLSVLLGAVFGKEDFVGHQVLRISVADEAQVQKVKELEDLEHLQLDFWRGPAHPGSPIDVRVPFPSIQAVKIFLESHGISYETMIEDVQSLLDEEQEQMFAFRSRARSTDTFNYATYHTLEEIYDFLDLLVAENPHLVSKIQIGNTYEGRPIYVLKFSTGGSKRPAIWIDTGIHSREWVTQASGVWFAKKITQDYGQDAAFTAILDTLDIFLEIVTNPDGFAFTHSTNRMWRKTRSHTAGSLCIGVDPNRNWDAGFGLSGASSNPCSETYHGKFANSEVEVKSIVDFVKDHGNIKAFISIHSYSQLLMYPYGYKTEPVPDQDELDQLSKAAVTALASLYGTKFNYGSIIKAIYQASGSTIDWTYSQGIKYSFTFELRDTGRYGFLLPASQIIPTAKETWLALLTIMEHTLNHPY

[2] = biological target: T2, Carboxypeptidase A1 (Homo sapiens) (UniProt P15085); assay: Inhibition of human CPA1 using AAFP as substrate assessed as dissociation rate constant measured at pre-steady state by spectrophotometry
T2 sequence (whole entry): T1 sequence (P15085 whole entry)

[3] = biological target: T3, Carboxypeptidase B (Homo sapiens) (UniProt P15086); assay: Inhibition of human CPB1 at 1 nM to 1 mM using AAFA as substrate preincubated for 45 mins to 2 hrs measured at 30 sec intervals for 15 mins by UV/vis-spectrophotometry
T3 sequence (whole entry): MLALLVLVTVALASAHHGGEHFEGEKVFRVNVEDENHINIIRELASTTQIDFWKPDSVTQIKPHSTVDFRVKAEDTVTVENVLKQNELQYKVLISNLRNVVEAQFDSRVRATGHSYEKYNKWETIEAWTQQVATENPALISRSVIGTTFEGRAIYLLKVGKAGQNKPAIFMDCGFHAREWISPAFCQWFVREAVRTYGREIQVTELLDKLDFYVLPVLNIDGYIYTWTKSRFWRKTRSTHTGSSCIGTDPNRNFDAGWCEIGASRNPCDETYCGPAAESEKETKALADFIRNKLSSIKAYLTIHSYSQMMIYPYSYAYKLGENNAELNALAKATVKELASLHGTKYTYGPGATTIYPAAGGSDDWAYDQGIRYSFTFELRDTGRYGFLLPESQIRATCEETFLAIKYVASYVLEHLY
How it was run: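 hCPB1 was used at 6.0x10-9 M with 1.0x10-4 M AAFA, read at 355 nm. After 45 min preincubation with inhibitor at 37 °C, residual activity at varied inhibitor concentrations was followed for 15 min at 30 sec intervals, in triplicate. Kiapp was fitted with the tight-binding equation.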

Carboxypeptidase A1 [4] = biological target: T1, Carboxypeptidase A1; assay: Inhibition of human CPA1 using AAFP as substrate assessed as apparent first-order rate constant measured at pre-steady state by measuring Koff/Kon ratio by spectrophotometry; settings: read-out: Ki(app)
HEK-293T = assay: Cytotoxicity against HEK293T cells assessed as reduction in cell viability at 1 to 5 uM after 24 hrs by XTT assay; assay type: cell-based; settings: human
How it was run: (§1)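 Cells were exposed to compound at 1 and 5 µM for 24h in culture, and viability was then read by the XTT assay.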

HeLa = assay: Cytotoxicity against human HeLa cells assessed as reduction in cell viability at 1 to 5 uM after 24 hrs by XTT assay; assay type: cell-based; how it was run: as §1
Carboxypeptidase A1 [5] = biological target: T1, Carboxypeptidase A1; assay: Inhibition of human CPA1 using AAFP as substrate preincubated for 45 mins to 2 hrs measured at 30 sec intervals for 15 mins by UV/vis-spectrophotometry
How it was run: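 hCPA1 was used at 1.0x10-8 M with AAFP substrate at 1.0x10-4 M, read at 355 nm. Enzyme and inhibitor were preincubated 45 min at 37 °C before substrate was added. Initial velocities were read every 30 sec for 15 min, in triplicate. Apparent Ki came from a fit to the tight-binding equation.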

[6] = biological target: T2, Carboxypeptidase A1 (Homo sapiens); assay: Inhibition of human CPA1 using AAFP as substrate assessed as association rate constant measured at pre-steady state by spectrophotometry
[7] = Drug uptake in CPA3 expressing human HeLa cells at 1 to 5 uM treated for 6 hrs followed by cell wash and measured by DAPI-staining based fluorescence confocal microscopy; assay type: ADME
How it was run: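 HeLa cells with cytoplasmic hCPA3 expression were treated 6 h with the fluorescent probe at 1 or 5 µM, washed, then imaged by fluorescence confocal microscopy for internalization and co-localization with CPA3.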

Bos taurus = species on record: Bos taurus; assay: Inhibition of bovine trypsin at 1 nM to 1 mM using Nalpha-benzoyl-L-arginine 4-nitroanilide hydrochloride as substrate preincubated for 45 mins measured at 30 sec intervals for 15 mins by UV/vis-spectrophotometry
[8] = biological target: Neutrophil elastase (Homo sapiens) (UniProt P08246); assay: Inhibition of human neutrophil Elastase at 1 nM to 1 mM using succinyl-alanylalanyl-prolyl-valine-4-nitroanilide as substrate preincubated for 45 mins measured at 30 sec intervals for 15 mins by UV/vis-spectrophotometry
How it was run: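 hNElastase 2.0x10-7 M, Suc-AAPVPNA 1.0x10-3 M, in 100 mM Tris-HCl pH 8.0, monitored at 414 nm. Preincubated with inhibitor 45 min at 37 °C before substrate; initial velocities from 30-sec reads over 15 min, triplicate.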

Stromelysin-2 = Stromelysin-2 (Homo sapiens, UniProt P09238); assay: Inhibition of human MMP10 using fluorogenic Mca-Pro-Leu-Gly-Leu-Dpa-Ala-Arg-NH2 peptide as substrate preincubated for 45 mins measured at 30 sec intervals for 15 mins by UV/vis-spectrophotometry
How it was run: (§2)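 MMPs at nanomolar level with fluorogenic Mca-Pro-Leu-Gly-Leu-Dpa-Ala-Arg-NH2 substrate in 50 mM Tris-HCl pH 6.8, 10 mM CaCl2. Enzyme, inhibitor and buffer preincubated 45 min at 37 °C, then substrate added; initial velocities from 30-sec reads over 15 min, in triplicate.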

[9] = biological target: Prothrombin (Homo sapiens) (UniProt P00734); assay: Inhibition of human thrombin at 1 nM to 1 mM using benzoylphenyl-valyl-arginine 4-nitroanilide as substrate preincubated for 45 mins measured at 30 sec intervals for 15 mins by UV/vis-spectrophotometry
How it was run: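 hThrombin 2.0x10-8 M with 1.0x10-3 M BzFVRPNA in 100 mM Tris-HCl pH 8.0, followed at 414 nm. Enzyme and inhibitor preincubated 45 min at 37 °C; substrate then added; initial velocities every 30 sec for 15 min, in triplicate.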

Collagenase 3 = Collagenase 3 (Homo sapiens, UniProt P45452); assay: Inhibition of human MMP13 using fluorogenic Mca-Pro-Leu-Gly-Leu-Dpa-Ala-Arg-NH2 peptide as substrate preincubated for 45 mins measured at 30 sec intervals for 15 mins by UV/vis-spectrophotometry; how it was run: as §2
[10] = biological target: Cytosolic carboxypeptidase 6 (Homo sapiens) (UniProt Q5VU57); assay: Inhibition of human CCP6 at 1 nM to 1 mM using tubulin as substrate preincubated for 45 mins measured at 30 sec intervals for 15 mins by UV/vis-spectrophotometry
How it was run: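 hCCP1 or hCCP6 at 1.0x10-6 g with tubulin (12.5x10-5 g) as substrate in 20 mM Tris-HCl pH 7.5, 100 mM NaCl. Enzyme, inhibitor and buffer preincubated 45 min at 37 °C before substrate addition; run in triplicate.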

Chain of Stromelysin-2 (P09238 whole entry): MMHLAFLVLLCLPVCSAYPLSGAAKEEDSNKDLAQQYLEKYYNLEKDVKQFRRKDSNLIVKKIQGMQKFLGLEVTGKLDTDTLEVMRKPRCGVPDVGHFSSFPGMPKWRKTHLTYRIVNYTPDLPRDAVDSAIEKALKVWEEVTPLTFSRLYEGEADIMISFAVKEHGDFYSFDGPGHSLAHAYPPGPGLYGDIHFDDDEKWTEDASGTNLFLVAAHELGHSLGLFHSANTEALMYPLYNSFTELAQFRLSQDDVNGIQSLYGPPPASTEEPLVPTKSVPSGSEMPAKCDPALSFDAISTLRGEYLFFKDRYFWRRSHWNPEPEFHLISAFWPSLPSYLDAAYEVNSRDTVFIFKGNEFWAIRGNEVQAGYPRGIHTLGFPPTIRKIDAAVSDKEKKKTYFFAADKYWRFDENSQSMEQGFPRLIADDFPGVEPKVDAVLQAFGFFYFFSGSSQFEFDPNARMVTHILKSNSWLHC
Chain of Neutrophil elastase (Homo sapiens) (P08246 whole entry): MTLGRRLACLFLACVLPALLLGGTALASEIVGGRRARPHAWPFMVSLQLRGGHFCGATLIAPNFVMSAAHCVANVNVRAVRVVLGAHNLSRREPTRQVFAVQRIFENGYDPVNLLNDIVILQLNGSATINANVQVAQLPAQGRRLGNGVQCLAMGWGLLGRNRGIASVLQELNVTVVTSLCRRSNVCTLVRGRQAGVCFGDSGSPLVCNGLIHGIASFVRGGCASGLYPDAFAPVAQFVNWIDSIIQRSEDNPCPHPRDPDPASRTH
Chain of Cytosolic carboxypeptidase 6 (Homo sapiens) (Q5VU57 whole entry): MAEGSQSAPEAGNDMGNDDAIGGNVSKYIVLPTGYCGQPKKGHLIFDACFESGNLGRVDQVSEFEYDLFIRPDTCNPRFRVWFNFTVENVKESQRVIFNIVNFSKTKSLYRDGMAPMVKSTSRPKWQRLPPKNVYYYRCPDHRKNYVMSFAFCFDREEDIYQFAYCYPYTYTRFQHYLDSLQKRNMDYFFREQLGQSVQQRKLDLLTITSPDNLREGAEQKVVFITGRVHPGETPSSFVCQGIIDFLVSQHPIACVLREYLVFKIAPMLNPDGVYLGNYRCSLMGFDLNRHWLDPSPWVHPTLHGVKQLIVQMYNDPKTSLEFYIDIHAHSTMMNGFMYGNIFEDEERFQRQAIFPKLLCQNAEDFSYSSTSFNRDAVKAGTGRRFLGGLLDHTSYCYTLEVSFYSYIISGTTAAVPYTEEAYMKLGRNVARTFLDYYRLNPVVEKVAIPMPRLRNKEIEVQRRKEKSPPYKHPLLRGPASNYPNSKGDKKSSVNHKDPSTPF

| SMILES | Ki (Carboxypeptidase A1 [1]) [nM] | K [2] [×10⁻⁵ /s] | inhibition [3] | Ki (Carboxypeptidase A1 [4]) [nM] | Ki (Carboxypeptidase A1 [5]) [nM] | K [6] [×10⁵ /M/s] | also measured |
| --- | --- | --- | --- | --- | --- | --- | --- |
| CC(=O)N[C@@H](Cc1ccc(O)cc1)C(=O)N[C@@H](C)P(=O)(O)C[C@@H](CCc1ccccc1)C(=O)O | 0.16 | 7.6 | inactive | 0.53 | 0.107 | 1.44 | Activity (HEK-293T): Non-Toxic; Activity (HeLa): Non-Toxic |
| CC(=O)N[C@@H](CO)C(=O)N[C@@H](C)P(=O)(O)C[C@@H](CCc1ccccc1)C(=O)O |  |  | inactive |  | 5.9 |  |  |
| C[C@H](NC(=O)[C@H](Cc1ccc(O)cc1)NC(=O)COCCOCCNC(=O)CCOCCOCCOCCNC(=O)CCc1ccc(C(=C\C=C2\N(CCCCS(=O)(=O)O)c3ccc4c(S(=O)(=O)[O-])cc(S(=O)(=O)O)cc4c3C2(C)C)/C=C/C2=[N+](CCCCS(=O)(=O)O)c3ccc4c(S(=O)(=O)O)cc(S(=O)(=O)O)cc4c3C2(C)C)cc1)P(=O)(O)C[C@@H](CCc1ccccc1)C(=O)O | 0.07 | 4.8 | inactive | 0.24 | 0.089 | 2.03 | Drug uptake [7]: Not Active; inhibition (Bos taurus): inactive; inhibition [8]: inactive; Ki (Stromelysin-2): 983 nM; inhibition [9]: inactive; Ki (Collagenase 3): 562 nM; inhibition [10]: inactive |
| CC(=O)N[C@@H](CCCCN)C(=O)N[C@@H](C)P(=O)(O)C[C@@H](CCc1ccccc1)C(=O)O |  |  | inactive |  | 1.2 |  |  |
| C[C@H](NC(=O)[C@H](Cc1ccc(O)cc1)NC(=O)COCCOCCN)P(=O)(O)C[C@@H](CCc1ccccc1)C(=O)O |  |  | inactive |  | 0.3 |  |  |
| CC(=O)N[C@@H](CC(C)C)C(=O)N[C@@H](Cc1ccccc1)P(=O)(O)C[C@@H](CCc1ccccc1)C(=O)O |  |  | inactive |  | 0.08 |  |  |

Continued by falling Ki (Carboxypeptidase A1 [5]), values first:

| Ki (Carboxypeptidase A1 [1]) [nM] | K [2] [×10⁻⁵ /s] | inhibition [3] | Ki (Carboxypeptidase A1 [4]) [nM] | Ki (Carboxypeptidase A1 [5]) [nM] | K [6] [×10⁵ /M/s] | SMILES | also measured |
| --- | --- | --- | --- | --- | --- | --- | --- |
|  |  | inactive |  | 3.1 |  | CC(=O)N[C@@H](CCC(=O)O)C(=O)N[C@@H](C)P(=O)(O)C[C@@H](CCc1ccccc1)C(=O)O |  |
|  |  | inactive |  | 1.7 |  | CC(=O)N1CCC[C@H]1C(=O)N[C@@H](C)P(=O)(O)C[C@@H](CCc1ccccc1)C(=O)O |  |
| 0.16 | 7 | inactive | 0.53 | 0.129 | 1.33 | CC(=O)NCCOCCOCC(=O)N[C@@H](Cc1ccc(O)cc1)C(=O)N[C@@H](C)P(=O)(O)C[C@@H](CCc1ccccc1)C(=O)O |  |
| 0.14 | 6 | inactive | 0.47 | 0.087 | 1.27 | CC(=O)N[C@@H](CC(C)C)C(=O)N[C@@H](C)P(=O)(O)C[C@@H](CCc1ccccc1)C(=O)O |  |
